From PMC2956778 (Biochemical and biophysical research communications, 2010)
“Also recorded” adds a separate entry of the source. Where two headings read alike, the source gives them in different places.

Experiments:
[1] = Membrane permeability assay; design: species or system rabbit
[2] = tested on: microsomes from bovine brain cerebrum
[3] = target: Ca2+-saturated CaM bound to RyR1 (skeletal SR vesicles) (Homo sapiens, UniProt P0DP23); assay: [35S]CaM binding to skeletal SR vesicles; design: species or system rabbit; conditions: for Effect on [35S]CaM binding to SR vesicles: LPC effect probably an artefact (also decreased nonspecific binding)
[4] = tested on: complex between CaM and the peptide representing the CaM-binding domain of RyR1; conditions: cited from earlier work
[5] = target: RyR1 (skeletal SR vesicles) (Oryctolagus cuniculus, UniProt P11716); assay: [3H]ryanodine binding to skeletal SR vesicles; design: species or system rabbit; conditions: for Effect on [3H]ryanodine binding: 50 μM free Ca2+
Chain of RyR1 (skeletal SR vesicles) (P11716 whole entry): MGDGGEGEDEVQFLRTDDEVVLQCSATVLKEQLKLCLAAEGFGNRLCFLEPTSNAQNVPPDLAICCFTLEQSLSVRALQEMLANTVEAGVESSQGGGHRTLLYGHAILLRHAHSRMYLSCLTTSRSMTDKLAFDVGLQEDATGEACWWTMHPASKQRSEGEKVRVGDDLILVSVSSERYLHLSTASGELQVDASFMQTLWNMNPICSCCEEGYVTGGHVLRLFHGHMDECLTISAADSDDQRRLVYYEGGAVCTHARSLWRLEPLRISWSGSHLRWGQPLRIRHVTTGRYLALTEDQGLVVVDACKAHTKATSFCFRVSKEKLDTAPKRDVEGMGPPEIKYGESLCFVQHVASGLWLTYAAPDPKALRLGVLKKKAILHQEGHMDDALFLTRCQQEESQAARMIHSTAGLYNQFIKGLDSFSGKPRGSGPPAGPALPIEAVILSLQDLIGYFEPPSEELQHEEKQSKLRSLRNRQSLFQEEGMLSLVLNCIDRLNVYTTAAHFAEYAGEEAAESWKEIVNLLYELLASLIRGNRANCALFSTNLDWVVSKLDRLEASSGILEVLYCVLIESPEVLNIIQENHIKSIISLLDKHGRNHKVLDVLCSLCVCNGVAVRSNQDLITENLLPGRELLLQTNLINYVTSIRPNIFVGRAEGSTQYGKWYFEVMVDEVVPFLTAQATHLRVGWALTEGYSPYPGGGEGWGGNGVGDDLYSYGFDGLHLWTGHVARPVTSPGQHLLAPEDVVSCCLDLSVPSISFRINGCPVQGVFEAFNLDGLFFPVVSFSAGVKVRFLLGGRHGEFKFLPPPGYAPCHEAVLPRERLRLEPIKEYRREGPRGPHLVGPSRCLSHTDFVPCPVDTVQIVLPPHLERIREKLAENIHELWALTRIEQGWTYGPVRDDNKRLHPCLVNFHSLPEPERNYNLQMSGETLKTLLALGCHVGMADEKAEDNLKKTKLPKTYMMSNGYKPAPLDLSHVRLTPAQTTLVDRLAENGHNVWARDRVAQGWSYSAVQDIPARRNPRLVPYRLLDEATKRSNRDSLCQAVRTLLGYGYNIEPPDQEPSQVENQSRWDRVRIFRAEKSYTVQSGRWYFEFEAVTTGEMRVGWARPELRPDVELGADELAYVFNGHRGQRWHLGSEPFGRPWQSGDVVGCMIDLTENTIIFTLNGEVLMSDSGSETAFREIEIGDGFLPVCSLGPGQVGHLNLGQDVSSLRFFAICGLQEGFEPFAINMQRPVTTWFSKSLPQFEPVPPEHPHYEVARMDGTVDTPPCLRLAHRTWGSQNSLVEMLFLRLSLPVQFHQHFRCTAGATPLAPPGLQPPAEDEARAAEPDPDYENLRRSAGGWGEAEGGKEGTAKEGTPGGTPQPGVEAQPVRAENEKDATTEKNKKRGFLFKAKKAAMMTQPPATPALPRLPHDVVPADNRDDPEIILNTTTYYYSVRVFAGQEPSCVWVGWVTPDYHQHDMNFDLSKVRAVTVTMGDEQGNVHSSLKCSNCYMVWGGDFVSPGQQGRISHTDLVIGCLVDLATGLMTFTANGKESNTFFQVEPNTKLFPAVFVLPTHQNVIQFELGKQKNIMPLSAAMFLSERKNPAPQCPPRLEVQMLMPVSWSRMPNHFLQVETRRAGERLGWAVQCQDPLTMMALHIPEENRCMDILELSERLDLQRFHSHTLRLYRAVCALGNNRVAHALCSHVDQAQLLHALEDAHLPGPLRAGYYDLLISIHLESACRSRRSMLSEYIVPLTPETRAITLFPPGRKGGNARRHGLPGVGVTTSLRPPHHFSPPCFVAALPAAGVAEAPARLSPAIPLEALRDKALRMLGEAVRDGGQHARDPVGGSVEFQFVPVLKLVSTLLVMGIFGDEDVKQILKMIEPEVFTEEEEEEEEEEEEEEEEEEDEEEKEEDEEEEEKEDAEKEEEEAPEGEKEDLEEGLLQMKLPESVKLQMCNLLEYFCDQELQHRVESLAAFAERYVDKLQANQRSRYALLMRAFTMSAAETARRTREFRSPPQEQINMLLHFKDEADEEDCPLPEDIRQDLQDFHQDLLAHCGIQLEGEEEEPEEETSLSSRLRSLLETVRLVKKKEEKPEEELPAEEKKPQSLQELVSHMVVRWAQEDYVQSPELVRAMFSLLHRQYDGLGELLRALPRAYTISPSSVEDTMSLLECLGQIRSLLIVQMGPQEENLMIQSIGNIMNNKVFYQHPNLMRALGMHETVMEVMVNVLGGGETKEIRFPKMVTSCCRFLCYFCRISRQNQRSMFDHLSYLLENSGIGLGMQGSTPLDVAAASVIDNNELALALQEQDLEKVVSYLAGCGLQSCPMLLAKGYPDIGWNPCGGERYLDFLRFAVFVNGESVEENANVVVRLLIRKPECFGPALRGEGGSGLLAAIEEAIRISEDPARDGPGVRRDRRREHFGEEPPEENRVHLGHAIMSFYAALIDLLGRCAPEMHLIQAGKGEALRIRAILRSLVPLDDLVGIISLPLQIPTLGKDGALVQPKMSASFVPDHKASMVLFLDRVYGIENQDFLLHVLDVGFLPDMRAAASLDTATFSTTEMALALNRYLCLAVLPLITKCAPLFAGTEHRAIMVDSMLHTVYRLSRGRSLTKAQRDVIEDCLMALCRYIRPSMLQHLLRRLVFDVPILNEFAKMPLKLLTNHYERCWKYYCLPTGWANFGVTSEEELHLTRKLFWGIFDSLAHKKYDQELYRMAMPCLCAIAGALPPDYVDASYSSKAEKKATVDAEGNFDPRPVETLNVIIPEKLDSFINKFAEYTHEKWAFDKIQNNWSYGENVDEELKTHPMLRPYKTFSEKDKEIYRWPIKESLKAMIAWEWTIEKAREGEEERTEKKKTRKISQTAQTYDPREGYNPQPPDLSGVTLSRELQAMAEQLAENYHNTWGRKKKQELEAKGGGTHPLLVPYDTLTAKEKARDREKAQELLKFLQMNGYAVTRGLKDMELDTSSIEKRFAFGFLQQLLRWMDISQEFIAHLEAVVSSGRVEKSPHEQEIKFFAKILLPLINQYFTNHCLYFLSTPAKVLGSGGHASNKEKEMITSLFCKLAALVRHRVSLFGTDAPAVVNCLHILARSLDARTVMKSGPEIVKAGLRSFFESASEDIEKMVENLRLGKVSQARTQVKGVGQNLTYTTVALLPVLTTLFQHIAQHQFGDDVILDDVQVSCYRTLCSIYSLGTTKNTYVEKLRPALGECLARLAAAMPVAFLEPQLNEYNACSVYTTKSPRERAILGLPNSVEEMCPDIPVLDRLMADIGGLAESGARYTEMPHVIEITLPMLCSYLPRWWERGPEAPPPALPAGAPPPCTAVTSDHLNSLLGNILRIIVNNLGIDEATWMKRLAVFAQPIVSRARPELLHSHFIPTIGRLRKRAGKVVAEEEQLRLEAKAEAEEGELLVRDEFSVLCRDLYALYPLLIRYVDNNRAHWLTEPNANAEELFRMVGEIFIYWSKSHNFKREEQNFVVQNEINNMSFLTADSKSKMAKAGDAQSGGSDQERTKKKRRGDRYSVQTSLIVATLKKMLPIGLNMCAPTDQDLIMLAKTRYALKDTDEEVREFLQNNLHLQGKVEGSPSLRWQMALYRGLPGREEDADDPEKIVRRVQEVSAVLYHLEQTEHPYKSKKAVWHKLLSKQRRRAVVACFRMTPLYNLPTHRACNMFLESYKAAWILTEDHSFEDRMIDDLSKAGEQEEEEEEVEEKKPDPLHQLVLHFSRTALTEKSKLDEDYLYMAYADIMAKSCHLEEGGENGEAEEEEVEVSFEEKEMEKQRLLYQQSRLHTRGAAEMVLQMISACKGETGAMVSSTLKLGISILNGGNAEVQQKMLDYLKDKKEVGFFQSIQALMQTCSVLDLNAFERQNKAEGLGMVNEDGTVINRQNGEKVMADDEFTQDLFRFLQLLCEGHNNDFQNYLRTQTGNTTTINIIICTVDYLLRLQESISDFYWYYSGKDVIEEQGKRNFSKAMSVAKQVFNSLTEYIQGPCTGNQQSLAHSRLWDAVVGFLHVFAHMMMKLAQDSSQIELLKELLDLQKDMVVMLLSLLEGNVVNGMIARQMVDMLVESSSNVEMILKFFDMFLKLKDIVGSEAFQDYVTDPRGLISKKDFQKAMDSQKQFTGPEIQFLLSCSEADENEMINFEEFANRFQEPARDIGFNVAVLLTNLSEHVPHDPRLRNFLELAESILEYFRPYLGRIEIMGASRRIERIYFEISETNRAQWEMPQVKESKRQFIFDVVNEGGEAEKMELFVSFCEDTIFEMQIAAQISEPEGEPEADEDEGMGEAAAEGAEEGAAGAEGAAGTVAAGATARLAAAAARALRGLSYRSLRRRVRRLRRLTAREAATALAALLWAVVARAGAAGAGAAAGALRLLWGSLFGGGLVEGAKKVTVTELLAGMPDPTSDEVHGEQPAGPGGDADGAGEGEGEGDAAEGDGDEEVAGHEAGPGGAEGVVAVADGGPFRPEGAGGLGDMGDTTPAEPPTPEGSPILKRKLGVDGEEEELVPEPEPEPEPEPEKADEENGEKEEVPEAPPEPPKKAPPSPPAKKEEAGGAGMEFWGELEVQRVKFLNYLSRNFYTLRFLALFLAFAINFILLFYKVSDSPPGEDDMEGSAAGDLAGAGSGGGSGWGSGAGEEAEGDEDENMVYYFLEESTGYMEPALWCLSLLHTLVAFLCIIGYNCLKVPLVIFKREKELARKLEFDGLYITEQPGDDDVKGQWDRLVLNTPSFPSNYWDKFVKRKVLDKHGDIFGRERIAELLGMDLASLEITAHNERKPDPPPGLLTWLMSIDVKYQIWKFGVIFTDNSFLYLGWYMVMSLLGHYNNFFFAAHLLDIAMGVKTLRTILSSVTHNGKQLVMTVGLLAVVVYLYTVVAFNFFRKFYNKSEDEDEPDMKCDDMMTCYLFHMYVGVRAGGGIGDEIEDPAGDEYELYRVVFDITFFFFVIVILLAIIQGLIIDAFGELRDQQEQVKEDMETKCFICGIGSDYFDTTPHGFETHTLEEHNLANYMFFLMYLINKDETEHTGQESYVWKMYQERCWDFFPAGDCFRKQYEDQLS

purified RyR1 = purified RyR1 (Oryctolagus cuniculus, UniProt P11716); assay: Single channel recordings of purified RyR1 in planar lipid bilayers; format: biochemical, rabbit; conditions: for Ac1 / Ac2 / Ao1 / Ao2 / Po / τc1 / τc2 (lifetime of the second closed state) / τo1 / τo2 / No. of events: +1 μM SPC; for No. of events: 2 min recordings; for Single channel open probability (Po), representative recording: after 1 μM SPC cis
Chain of purified RyR1 (P11716 whole entry, the tested form may be a part): as the sequence (P11716 whole entry) above
Method in brief: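 Purified RyR1 from rabbit SR: CHAPS-solubilised, sucrose-gradient purified, reconstituted into phosphatidylcholine liposomes, fused cis into PE:PS:PC (5:3:2) n-decane bilayers. Symmetrical 0.25 M KCl, 20 mM K-HEPES pH 7.4, 22 μM free Ca²⁺ cis. Test compound added cis. For +CaM, 30 min room-temperature preincubation with 1 μM CaM, then 100 nM CaM cis. Recorded at ±35 mV, sampled 10 kHz, filtered 2 kHz, ≥2 min per condition. Dwell times fitted by maximum likelihood to exponential sums.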

[6] = tested on: microsomes from bovine brain cerebrum; assay: Ca2+ release from brain microsomes; conditions: data not shown

Q: Which “Effect on glucose permeability of SR vesicles” value (shortened to “Effect on glucose permeability”) ([1]; 1% CHAPS detergent) does the source give for `C[C@H](CCC(=O)NCCC[N+](C)(C)CCCS(=O)(=O)[O-])[C@H]1CC[C@H]2[C@@H]3[C@H](O)C[C@@H]4C[C@H](O)CC[C@]4(C)[C@H]3C[C@H](O)[C@]12C` [CHAPS] here?
A: released a large amount of stored glucose

Q: Which “Ca2+ release from brain microsomes” value [2] does the source give for `CCCCCCCC/C=C\CCCCCCCC(=O)OCC(O)COP(=O)(O)O` (centres unmarked) [LPA, oleoyl-lysophosphatidic acid] here?
A: released a large amount of Ca^2+

Q: And the “Effect on glucose permeability” value ([1]; 50 μM lysophospholipid)?
A: do not disrupt the permeability barrier

Q: What about the “Effect on [35S]CaM binding to SR vesicles” value (from here on “Effect on [35S]CaM binding”) [3] of the same compound?
A: ineffective

Q: With `CCCCCCCC/C=C\CCCCCCCC(=O)OC[C@@H](O)COP(=O)([O-])OCC[N+](C)(C)C` [LPC, oleoyl-lysophosphatidylcholine] as the compound, how does the “Ca2+ release from brain microsomes” value [2] read?
A: released a large amount of Ca^2+

Q: What about the “Effect on glucose permeability” value ([1]; 50 μM lysophospholipid) of the same compound?
A: do not disrupt the permeability barrier

Q: And the “Effect in peptide binding experiments” value [4]?
A: without action

Q: What about the “Effect on [35S]CaM binding” value [3] of the same compound?
A: decreased; also recorded: significantly decrease

Q: What does the source list for `CCCCCCCCCCCCC/C=C/[C@@H](O)[C@@H](N)COP(=O)(O)O` [S1P, D-erythro-sphingosine-1-phosphate]?
A: Effect on glucose permeability of SR vesicles ([1]; 50 μM lysophospholipid): do not disrupt the permeability barrier; Effect on [35S]CaM binding to SR vesicles [3]: ineffective; Effect on [3H]ryanodine binding ([5]; absence of CaM): minor inhibitory effect; Effect on [3H]ryanodine binding ([5]; presence of CaM): further decreased

Q: With `CCCCCCCCCCCCC/C=C/[C@@H](O)[C@@H](N)COP(=O)(O)OCC[N+](C)(C)C` [SPC, D-erythro-sphingosylphosphorylcholine] as the compound, how does the “Ca2+ release from brain microsomes” value [2] read?
A: released a large amount of Ca^2+

Q: And the “Effect on glucose permeability” value ([1]; 50 μM lysophospholipid)?
A: do not disrupt the permeability barrier

Q: And the IC50 ([4]; read-out: IC50 in peptide binding assays)?
A: 19.4 ± 1.4 µM

Q: What about the “Hill-slope of [35S]CaM displacement” value [3] of the same compound?
A: 2.3 ± 0.7

Q: What about the “Effect on [35S]CaM binding” value [3] of the same compound?
A: significantly decrease

Q: What about the Ac1 (purified RyR1; 22 μM Ca2+) of the same compound?
A: 0.994 ± 0.003

Q: And the Ac2 (purified RyR1; 22 μM Ca2+)?
A: 0.006 ± 0.003

Q: What about the Ao1 (purified RyR1; 22 μM Ca2+) of the same compound?
A: 0.81 ± 0.18

Q: And the Ao2 (purified RyR1; 22 μM Ca2+)?
A: 0.19 ± 0.18

Q: And the Po (purified RyR1; 22 μM Ca2+)?
A: 0.24 ± 0.10

Q: And the τc1 (purified RyR1; 22 μM Ca2+)?
A: 1.07 ± 0.68 ms

Q: What about the “τc2 (lifetime of the second closed state)” value (purified RyR1; 22 μM Ca2+) of the same compound?
A: 452 ± 140 ms

Q: And the τo1 (purified RyR1; 22 μM Ca2+)?
A: 0.24 ± 0.19 ms

Q: What about the τo2 (purified RyR1; 22 μM Ca2+) of the same compound?
A: 5.09 ± 3.32 ms

Q: What about the Ac1 (purified RyR1; 22 μM Ca2+ and 100 nM CaM) of the same compound?
A: 0.96 ±0.03

Q: What about the Ac2 (purified RyR1; 22 μM Ca2+ and 100 nM CaM) of the same compound?
A: 0.04 ± 0.03

Q: And the Ao1 (purified RyR1; 22 μM Ca2+ and 100 nM CaM)?
A: 0.94 ± 0.05

Q: What about the Ao2 (purified RyR1; 22 μM Ca2+ and 100 nM CaM) of the same compound?
A: 0.06 ± 0.05

Q: What about the Po (purified RyR1; 22 μM Ca2+ and 100 nM CaM) of the same compound?
A: 0.18 ± 0.09

Q: What about the τc1 (purified RyR1; 22 μM Ca2+ and 100 nM CaM) of the same compound?
A: 2.81 ± 1.66 ms

Q: What about the “τc2 (lifetime of the second closed state)” value (purified RyR1; 22 μM Ca2+ and 100 nM CaM) of the same compound?
A: 619 ± 242 ms

Q: And the τo1 (purified RyR1; 22 μM Ca2+ and 100 nM CaM)?
A: 0.16 ± 0.12 ms

Q: What about the τo2 (purified RyR1; 22 μM Ca2+ and 100 nM CaM) of the same compound?
A: 3.12 ± 2.10 ms

Q: What about the No. of events (purified RyR1; 22 μM Ca2+ and 100 nM CaM) of the same compound?
A: 10,392 ±2633

Q: What about the No. of events (purified RyR1; 22 μM Ca2+) of the same compound?
A: 9767 ± 1884

Q: And the “Single channel open probability (Po), representative recording” value (purified RyR1; 100 nM CaM, control Po 0.15)?
A: 0.05

Q: And the “Single channel open probability (Po), representative recording” value (purified RyR1; absence of CaM, control Po 0.51)?
A: 0.16

Q: What about the “Hill-slope of [3H]ryanodine binding dose-response” value ([5]; absence of CaM, oxidizing conditions (5 mM GSSG)) of the same compound?
A: −2.9 ± 0.2

Q: And the “Hill-slope of [3H]ryanodine binding dose-response” value ([5]; absence of CaM, reducing conditions (5 mM GSH))?
A: −1.7 ± 0.04

Q: And the “Effect on [3H]ryanodine binding” value ([5]; presence of CaM)?
A: did not significantly alter

Q: Which “Ca2+ release from brain microsomes” value ([6]; 5 mM caffeine) does the source give for `Cn1c(=O)c2c(ncn2C)n(C)c1=O` [caffeine] here?
A: only had minor effects

Q: Which “Ca2+ release from brain microsomes” value ([6]; 1 μM ryanodine) does the source give for `CC(C)[C@@]1(O)[C@@H](OC(=O)c2ccc[nH]2)[C@@]2(O)[C@@]3(C)C[C@]4(O)O[C@@]5([C@H](O)[C@@H](C)CC[C@]35O)[C@@]2(O)[C@@]14C` [ryanodine] here?
A: only had minor effects
